# RGS4 inh = human RGS4 inhibition | hit rate 0.45% among 310,000 | HEK293 M3R/RGS4 inducible, Fluo-4 calcium flux; active compounds read high; triggered by carbachol at its EC20 | B-score at 10 µM;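 active means B-score, a plate-corrected calcium signal, over three deviations above library mean, with baseline fluorescence within five deviations of library mean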;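 further: RGS4 expression induced by doxycycline in cells with stable M3 receptor; B-score is computed from the integrated fluorescence ratio over baseline after carbachol; higher B-score means a larger calcium signal and so more RGS4 inhibition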
# MrgX1 allo act = allosterically activates human MrgX1 receptor signaling; Q96LB2; MrgX1-HEK293, Fluo-4 calcium flux, FDSS; active compounds read high; B-score at 10 µM; hit rate 0.63% among 310,000; AID 588675;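 active means plate-corrected calcium response at least 3 library SD above typical, normal starting fluorescence, not activating the receptor alone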;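 further: compound read alongside a low EC10 to EC30 dose of BAM8-22 agonist; peak minus trough fluorescence over baseline measured at the second addition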
# MrgX1 antagonist = blocks BAM8-22 activation of human MrgX1 receptor; MRGX1-HEK293 calcium flux, Fluo-4, BAM8-22 antagonism; active compounds read low; B-score at 10 µM; hit rate 1.3% among 310,000; AID 588676;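 active means calcium-response B-score plate-corrected more than 3 library SD below zero, starting fluorescence within 5 deviations, no agonist response on first addition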;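 further: peak minus trough fluorescence over baseline after final BAM8-22 challenge near maximal dose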
# MrgX1 ag = human MrgX1 receptor agonism, primary screen; AID 588627; B-score at 10 µM; MrgX1-HEK293 cells, Fluo-4 calcium fluorescence, agonist mode; active compounds read high; hit rate 0.44% among 310,000; Q96LB2;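 active means calcium response B-score plate-corrected fluorescence ratio at least 3 library SD, with starting fluorescence B-score inside 5 SD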
#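 System: HEK293 cells stably expressing human MrgX1 receptor; Dosing: test compound in the initial addition of three; Schedule: overnight plating, then 30 min 37 °C plus 30 min room-temperature dye loading; Detection: kinetic calcium dye fluorescence, Fluo-4 NW; Controls: per-plate positive and negative controls for Z′ factor.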
# RGS4 pot = RGS4 potentiation or activation. AID 463111. hit rate 0.92% among 310,000. B-score at 10 µM. HEK293 M3R/inducible RGS4, carbachol calcium flux Fluo4; active compounds read low;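 active means B-score of the integrated calcium signal more than 4 SD below the library mean, with starting fluorescence not abnormally high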;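 further: negative B-score means reduced calcium response which marks RGS4 activation or potentiation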
#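 Material: Inducible-RGS4 HEK293 cells carrying M3 receptor; also added: carbachol at ECmax as muscarinic agonist stimulus; incubation: compound preincubation 20 min at room temperature before agonist; signal: Fluo4-AM (2 µM) calcium-flux fluorescence, kinetic read; measure: integrated calcium ratio converted to B score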
# Cl transport mod = KCC2 (human) Cl- transport modulation; Q9H2X9; hit rate 2.2% among 190,000; B-score of Tl+ flux slope (higher = more flux/activation; lower = inhibition) at 10 µM; KCC2 cells, thallium flux FluoZin-2 fluorescence;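 active means thallium flux slope and its plate-corrected score both differing from the plate sample mean at a set confidence after two filtering rounds, in either direction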;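 further: slope of fluorescence scaled to starting intensity during 10 to 20 s after thallium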
# KCC2 sec1 = KCC2 (human) modulation, secondary assay. normalised thallium flux (F/F0 slope) at 10 µM. shares compounds with Cl transport mod. HEK293-KCC2, thallium flux, FluoZin2 fluorescence; active compounds read high. hit rate 15% among 3,700;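 active means thallium flux slope above the same plate's solvent-only control mean plus 3 SD; inconclusive means the two replicate wells disagree; inactive means no significant difference from solvent-only control wells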
# KCC2 bumet counter = bumetanide-insensitive thallium flux in KCC2 cells with ouabain, counter-screen; shares compounds with Cl transport mod; HEK293-KCC2 + bumetanide/ouabain, thallium flux FluoZin2; active compounds read high; normalized thallium flux at 10 µM; hit rate 49% among 3,700; AID 1714;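 active means thallium entry rate above the same plate's blocked-transporter control wells by more than 3 SD; inconclusive means the two repeat wells disagree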;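 further: raw slope of fluorescence over initial fluorescence between 10 and 20 s after thallium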
# KCC2 sec2 = KCC2 (human) modulation, second secondary assay; normalized thallium flux at 10 µM; shares compounds with Cl transport mod; hit rate 23% among 3,700; HEK293-KCC2, thallium flux FluoZin2 fluorescence; actives lie on both sides; F/F0 rise rate, 10–20 s post-thallium;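 active means thallium flux slope more than 3 SD above or below the plate's solvent-only control mean, mostly below; inconclusive means the two repeat wells disagreed; inactive means no significant shift from solvent-only controls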;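 further: raw slope with 0.1% DMSO as baseline and bumetanide as block control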
# HEK293 Tl flux = parental HEK flux effect, counter-screen | shares compounds with Cl transport mod | HEK293 parental cells, thallium flux FluoZin2, ouabain; baseline-ratio fluorescence slope, 10–20 s after thallium | thallium flux rate (normalised fluorescence) at 10 µM | hit rate 46% among 3,700;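 active means thallium flux rate significantly above the same plate's solvent-only control wells, beyond their mean plus 3 SD; inconclusive means the two replicate wells gave conflicting results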
# KCC2 retest ouab = KCC2 (human) modulation, ouabain retest; HEK293-KCC2, thallium flux FluoZin2 fluorescence; bidirectional: low = inhibitor, high = activator; raw Tl+ flux slope (below DMSO = inhibition, above = activation) at 10 µM; shares compounds with Cl transport mod; hit rate 48% among 3,700;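 active means thallium flux slope beyond 3 SD from same-plate DMSO control mean in most replicates, usually higher, sometimes lower; inconclusive means repeat tests gave conflicting results; inactive means no significant difference from controls in most replicates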;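 further: slope of initial-normalized fluorescence between seconds 10 and 20 after thallium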
# HEK counter2 = counter-screen for KCC2 modulators: effect in parental HEK293 cells | shares compounds with Cl transport mod | thallium flux FluoZin-2 fluorescence slope | thallium flux slope at 10 µM | hit rate 33% among 3,700;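 active means thallium flux slope above the same plate's solvent-control mean plus 3 SD in both duplicate wells; inconclusive means duplicate wells that disagreed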;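 further: run without ouabain in cells lacking the KCC2 cotransporter; slope of fluorescence scaled to its starting value between 10 and 20 s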
# Active calls of the source: *; i = inactive; ? = inconclusive; / = not tested or not shown. Most compounds without a hit are left out; they make up all but 4.7% or so of the library.
SMILES,RGS4 inh,MrgX1 allo act,MrgX1 antagonist,MrgX1 ag,RGS4 pot,Cl transport mod,KCC2 sec1,KCC2 bumet counter,KCC2 sec2,HEK293 Tl flux,KCC2 retest ouab,HEK counter2
Cc1[nH]n(-c2ccccc2)c(=O)c1/C=N/N(c1ccccc1)c1ccccc1,i,i,i,i,i,68.3*,?,0.107*,0.0718*,0.0628*,0.088*,0.0615*
Cc1ccc(C)c(S(=O)(=O)NCc2ccc3c(c2)OCO3)c1,i,i,i,i,i,/,/,/,/,/,/,/
Cc1cccc(C)c1OCC(=O)N/N=C/c1cccnc1,i,i,i,i,i,/,/,/,/,/,/,/
CCN(Cc1ccncc1)Cc1cn(C)nc1-c1ccc(Oc2ccccc2)cc1,i,i,i,i,i,-1.81,/,/,/,/,/,/
N#CCOC(=O)[C@H](Cc1c[nH]c2ccccc12)NS(=O)(=O)c1ccc(Cl)cc1,i,i,i,i,i,/,/,/,/,/,/,/
COc1ccccc1/C(C)=N/NC(=S)NCc1ccccc1,i,i,i,i,i,6.88*,0.00669,0.0155*,0.0315,0.0152*,?,0.014*
CCn1cc(Cl)c(C(=O)Nc2cccc(CN3CCOCC3)c2)n1,i,i,i,i,i,/,/,/,/,/,/,/
CC1=NN(c2nc(-c3ccccc3)cs2)C(=O)C1N=Nc1ccccc1 (configuration not stated),i,i,i,i,i,6.6*,0.00805,0.0505*,0.029,0.0146*,?,0.00905
CC(C)CSC1=NSC2=NC(=O)/C(=C\c3cccs3)C(=N)N12,i,i,i,i,i,41.7*,0.00975*,0.0895*,0.0655*,0.0665*,0.0748*,0.0451*
O=C(Cc1n[nH]c(=O)c2ccccc12)OCC(=O)c1ccccc1Cl,i,i,i,i,i,/,/,/,/,/,/,/
CC1CN(C(=O)Cn2cc(S(=O)(=O)CC(=O)N3CCOCC3)c3ccccc32)CC(C)O1 (configuration not stated),i,i,i,i,i,/,/,/,/,/,/,/
C/C(=N\NC(=S)NCc1ccccc1)c1cccc(Br)c1,i,i,i,i,i,4.83*,0.0164,0.0165*,0.029,0.00835,0.0176,0.0112
N#Cc1ccccc1NC(=O)CSc1nccn1CCc1ccccc1,i,i,i,i,i,-3.95*,0.00682,0.005,0.0247*,0.00728,0.0144*,0.01
CCCN(CCC)C(=S)NC(=O)c1ccc(-c2ccccc2)cc1,i,i,i,i,i,/,/,/,/,/,/,/
Nc1nc(NCCCN2CCOCC2)nc(Nc2cccc(Cl)c2)c1[N+](=O)[O-],i,i,i,i,i,-0.415,/,/,/,/,/,/
Cc1nc(NC(=S)Nc2ccccc2)sc1C,i,i,i,i,i,15.8*,0.00792,0.0634*,0.0495*,0.0324*,0.0503*,0.0348*
Cc1ccccc1OCC(=O)N/N=C/c1cn(C)c2ccccc12,i,i,i,i,i,1.31,/,/,/,/,/,/
CCOC(=O)Cn1c(=O)oc2cc(S(=O)(=O)N3CCc4ccccc43)ccc21,i,i,i,i,i,-3.26*,0.00924,0.00601,0.0312,0.0083,0.0211,0.0108
COC(C(=O)Nc1ccnn1C1CCN(Cc2nccs2)CC1)c1ccccc1 (configuration not stated),i,i,i,i,i,/,/,/,/,/,/,/
Cn1nnnc1SCC1=C(C(=O)O)N2C(=O)C(NC(=O)C3CC3c3ccccc3)C2SC1 (configuration not stated),i,i,i,i,i,-5.42*,0.00782,0.00504,0.0292,?,0.0186,0.0106
CCCC(c1nnnn1CS(=O)(=O)c1ccc(C)cc1)N1CCC(C(N)=O)CC1 (configuration not stated),i,i,i,i,i,/,/,/,/,/,/,/
O=C1C2C3C=CC(CC3)C2C(=O)N1/N=C/c1c(O)ccc2ccccc12 (configuration not stated),i,i,i,i,i,3.3*,0.00905,0.006,0.0313,0.00772,0.022,0.0105
COCCNC(=O)c1cc(Br)ccc1Cl,i,i,i,i,i,-4.51*,0.0109,0.0354*,0.0325,0.0191*,0.0284,?
COc1ccc(N2C(=S)N=C(Nc3ccccc3)C23CCCCC3)cc1,i,i,i,i,i,23.2*,?,0.0261*,0.0327,0.0142*,0.0291*,0.0124*
CCC(CC)NC(=O)COC(=O)c1ccc(NS(=O)(=O)c2ccc3c(c2)OCCO3)cc1,i,i,i,i,i,2.71*,0.00882,0.00741,0.0304,0.0069,0.0199,0.0104*
SMILES,RGS4 inh,MrgX1 allo act,MrgX1 antagonist,MrgX1 ag,RGS4 pot,Cl transport mod,KCC2 sec1,KCC2 bumet counter,KCC2 sec2,HEK293 Tl flux,KCC2 retest ouab,HEK counter2
CC(C)c1ccc(OCC(=O)Nc2cccc(C(=O)Nc3ccccc3C(=O)O)c2)cc1,i,i,i,i,i,-4.96*,0.00822,0.00547,0.0334,0.00567*,0.0158*,0.00965
O=C1CN(Cc2cc(=O)oc3cc4c(cc23)CCC4)CCN1,i,i,i,i,i,0.456,/,/,/,/,/,/
CC(=O)c1cccc(NC(=S)NC(=O)c2ccc(C)cc2)c1,i,i,i,i,i,7.18*,0.00591,0.0127*,0.0294,0.0115*,?,0.0123*
Cc1cc(C(=O)CSc2nnc(-c3cccc(F)c3)n2N)c(C)n1Cc1ccc2c(c1)OCO2,i,i,i,i,i,/,0.0075,0.00395,0.0285,0.00697,0.019,0.0103
COc1ccccc1NC(=O)c1oc2ccc(C)cc2c1C,i,i,i,i,i,-4.74*,0.00594,0.00528,0.0312,0.0081,0.0193,0.0119
Cc1cccc(NC(=S)NNc2ncc(C(F)(F)F)cc2Cl)c1,i,i,i,i,i,15.8*,0.0112,0.118*,0.0323,0.0272*,0.0546*,0.0139*
